Assay results taken from ChEMBL document CHEMBL1143811, “Bis-acridines as lead antiparasitic agents: structure-activity analysis of a discrete compound library in vitro” (Antimicrob Agents Chemother, 2007).
pEC50: −log10 of the molar value. ≈ marks a conversion by molar mass, not a printed value. Calls of active or inactive are those of the source. No cut-off for these calls is given here.

How the values were obtained:
Schistosoma mansoni [1] = assay: Antimicrobial activity against Schistosoma mansoni assessed as worm vitality at 6 uM after 4 hrs; type: functional, organism-based
Summary of the method: (§1)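 20-day-old worms were obtained by perfusion of BALB/c mice infected with 200 cercariae. About 20 worms/well were kept in Basch 169 with 10% bovine calf serum, preincubated 24 h at 37°C in 5% CO2, then exposed to 1, 3 or 6 µM. Vitality (feeding, flexing, gut peristalsis; death = nonmotile, shrunken, dark) was scored at 4 and 18 h in two experiments.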

Plasmodium falciparum [2] = assay: Antimicrobial activity against chloroquine-resistant Plasmodium falciparum W2 after 72 hrs; type: functional, organism-based; conditions: W2, 72 h
Entamoeba histolytica = assay: Antimicrobial activity against Entamoeba histolytica HM1 IMSS trophozoites after 48 hrs; type: functional, organism-based; conditions: 60 h, in the assay text read “60 hrs” for “48 hrs”
Summary of the method: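 Trophozoites were grown axenically in TYI-S-33 with 10% bovine adult serum and seeded at ~10^4 cells/well. Compound (range up to 10 µM) was added to 48-h log-phase cultures, then incubated 60 h at 37°C under anaerobic conditions. Viability was read by CellTiter-Glo luminescence. EC50 came from quadruplicate wells in two independent experiments.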

HL-60 = assay: (§2) Cytotoxicity against human HL60 cells; type: cell-based; conditions: Homo sapiens, HL-60
Summary of the method: (§3)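 Bloodstream-form T. b. brucei in Baltz medium (~10^4/ml) and HL-60 cells in RPMI 1640 (~10^5/ml), both with 16.7% FBS, were exposed 48 h at 37°C in 5% CO2 to compound up to 10 µM in 1% final DMSO. Live cells were hemocytometer-counted, by motility (trypanosomes) or trypan blue exclusion (HL-60). EC50 was taken by regression versus DMSO cultures from three experiments. MIC was the lowest fully lethal concentration, judged microscopically.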

[3] = as §2; type: cell-based, HL-60; conditions: human, HL-60 cells; read-out: MIC; summary of the method: as §3
[4] = test system: Trypanosoma brucei brucei; assay: Antimicrobial activity against Trypanosoma brucei brucei clone 427-221a after 48 hrs; type: functional, organism-based; summary of the method: as §3
Leishmania donovani = assay: Antileishmanial activity against Leishmania donovani MHOM/SD/00/1S-2D promastigotes assessed as parasite death at 10 uM after 72 hrs; type: functional
Summary of the method: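 Promastigotes seeded at 1.5 x 10^5 cells/ml in medium 199 with 10% heat-inactivated FBS. Compound added at a final 10 µM, in triplicate, in sealed flasks at 27°C for up to 7 days. Aliquots taken daily and viability read by CellTiter-Glo luminescence. Result given as percent reduction in viability relative to DMSO-treated cultures. Controls were K11777 or amphotericin B at 10 µM.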

[5] = Selectivity index, ratio of EC50 for HL60 cells to EC50 for Trypanosoma brucei brucei clone 427-221a; type: functional, HL-60; summary of the method: as §3
Trichomonas vaginalis [6] = assay: Antimicrobial activity against Trichomonas vaginalis G3 assessed as parasite death at 10 uM after 24 hrs; type: functional
Summary of the method: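 G3 strain grown in Diamond's medium at 37°C. Assay culture set up as 0.5 ml dense culture diluted into 5.0 ml complete medium. Compound at a final 10 µM for 24 h at 37°C. Motile cells counted by hemocytometer. Result is percent dead parasites relative to DMSO-treated cultures, from five separate experiments. Controls were untreated, DMSO and metronidazole.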

Plasmodium falciparum [7] = assay: Antimicrobial activity against chloroquine-sensitive Plasmodium falciparum 3D7 after 72 hrs; type: functional, organism-based; conditions: 3D7, 72 h
Leishmania major [8] = assay: Antileishmanial activity against Leishmania major MHOM/IL/81/FE/BNI amastigotes after 48 hrs; type: functional, organism-based
Summary of the method: (§4)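 Peritoneal macrophages from BALB/c mice (6-8 wk) adhered 2 h at 37°C, infected 24 h with stationary-phase L. major promastigotes at 10:1 parasite:macrophage, washed, then exposed 48 h to compound at 0.0001 to 10 µM. Intracellular amastigotes stained with acridine orange/ethidium bromide and counted by fluorescence microscopy; percent amastigotes cleared versus DMSO-treated cultures; three repeats.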

[9] = Selectivity index, ratio of MIC for HL60 cells to MIC for Trypanosoma brucei brucei clone 427-221a; type: functional, HL-60; summary of the method: as §3
Schistosoma mansoni [10] = assay: Antimicrobial activity against Schistosoma mansoni assessed as worm vitality at 3 uM after 4 hrs; type: functional, organism-based; summary of the method: as §1
Leishmania major [11] = assay: Antileishmanial activity against Leishmania major MHOM/IL/81/FE/BNI amastigotes after 48 hrs at 1 uM; type: functional, organism-based; summary of the method: as §4
[12] = Cytotoxicity against BALB/c mouse peritoneal macrophages at 1 uM after 48 hrs hrs; type: cell-based; conditions: macrophage
[13] = Cytotoxicity against BALB/c mouse peritoneal macrophages at 10 uM after 48 hrs hrs; type: cell-based; conditions: macrophage
[14] = test system: Trypanosoma brucei brucei; assay: Antimicrobial activity against Trypanosoma brucei brucei clone 427-221a at 1.56 uM; type: functional
MRC5 = assay: Toxicity against human MRC5 cells at 3.13 uM; type: cell-based; conditions: mrc5, 3.13 µM
Plasmodium falciparum [15] = assay: Antimalarial activity against chloroquine-resistant Plasmodium falciparum FcB1R after 72 hrs; type: functional, organism-based
J774 = assay: Cytotoxicity against mouse J774 cells; type: cell-based
Trichomonas vaginalis [16] = assay: Antimicrobial activity against Trichomonas vaginalis G3 assessed as parasite death at 1 uM after 24 hrs; type: functional

SMILES | Activity (Schistosoma mansoni [1]) | pEC50 (Plasmodium falciparum [2]) | pEC50 (Entamoeba histolytica) | pEC50 (HL-60) | MCC [3] | pEC50 [4] | MIC [4] | Activity (Leishmania donovani) | Ratio EC50 [5] | Activity (Trichomonas vaginalis [6]) | pEC50 (Plasmodium falciparum [7]) | pEC50 (Leishmania major [8]) | Ratio [9] | Activity (Schistosoma mansoni [10]) | Activity (Leishmania major [11]) | Activity [12] | Activity [13] | Activity [14] | Activity (MRC5) | pEC50 (Plasmodium falciparum [15]) | also measured
COc1ccc2nc3cc(Cl)ccc3c(NCCCN(C)CCCNc3c4ccc(Cl)cc4nc4ccc(OC)cc34)c2c1 | Active | 5.96 | 6.30 | 5.93 | 10 µM | 9.05 | 0.1 µM (≈ 0.0629 µg/mL) | 99% | 1326 | 92% | 6.10 | 5.22 | 100 | Active |  |  |  |  |  |  | 
COc1ccc2nc3cc(Cl)ccc3c(NCCNCCCNCCNc3c4ccc(Cl)cc4nc4ccc(OC)cc34)c2c1 | Active | 6.87 | 5.30 | 6.92 | 1 µM | 8.89 | 1 µM (≈ 0.644 µg/mL) | 99% | 91 | 75% | 6.98 |  | 1 | Active | inactive | Toxic | Toxic |  |  |  | 
COc1ccc2nc3cc(Cl)ccc3c(NCCCCN(CCCNc3c4ccc(Cl)cc4nc4ccc(OC)cc34)C(=O)CNC(=O)[C@H](C)N)c2c1 |  | 6.08 | 5.30 | 6.31 | > 10 µM | 8.19 | 10 µM (≈ 7.57 µg/mL) | 16% | 77 | 0% | 6.15 | 6.15 | >1 |  |  |  | Toxic |  |  |  | 
COc1ccc2nc3cc(Cl)ccc3c(NCCCNCCCNc3c4ccc(Cl)cc4nc4ccc(OC)cc34)c2c1 | Active | 6.74 | 5.30 | 6.61 | 10 µM | 8.96 | 1 µM (≈ 0.615 µg/mL) | 95% | 214 | 23% | 6.90 |  | 10 | Active | inactive | Toxic | Toxic | 100% | 100% | 7.26 | 
COc1ccc2nc3cc(Cl)ccc3c(NCCCN3CCN(CCCNc4c5ccc(Cl)cc5nc5ccc(OC)cc45)CC3)c2c1 |  | 6.95 | 5.30 | 5.83 | 10 µM | 8.74 | 0.1 µM (≈ 0.0684 µg/mL) | 46% | 836 | 10% | 7.19 |  | 100 |  | inactive |  | Toxic | 60% | 0% | 7.77 | 
COc1ccc2nc3cc(Cl)ccc3c(NCCOCCOCCNc3c4ccc(Cl)cc4nc4ccc(OC)cc34)c2c1 |  | 7.13 | 5.30 | 5.52 | 10 µM | 8.24 | 1 µM (≈ 0.632 µg/mL) | 96% | 524 | 75% | 7.21 |  | 10 |  | inactive | Toxic | Toxic |  |  |  | 
COc1ccc2nc3cc(Cl)ccc3c(NCCCCN(CCCNc3c4ccc(Cl)cc4nc4ccc(OC)cc34)C(=O)[C@H](C)N)c2c1 |  | 6.52 | 5.30 | 6.65 | 10 µM | 9.05 | 1 µM (≈ 0.7 µg/mL) | 93% | 242 | 80% | 6.51 |  | 10 |  | inactive | Toxic | Toxic |  |  |  | 
COc1ccc2nc3cc(Cl)ccc3c(NCCCNCCCNCCCNc3c4ccc(Cl)cc4nc4ccc(OC)cc34)c2c1 | Active | 6.83 | 5.30 | 6.85 | 10 µM | 8.85 | 1 µM (≈ 0.672 µg/mL) | 73% | 98 | 0% | 6.92 | 5.52 | 10 |  |  |  |  |  |  |  | 
COc1ccc2nc3cc(Cl)ccc3c(NCCCCNCCCCCNCCCNc3c4ccc(Cl)cc4nc4ccc(OC)cc34)c2c1 | Active | 6.89 | 5.30 | 6.57 | 10 µM | 8.72 | 1 µM (≈ 0.714 µg/mL) | 98% | 140 | 66% | 6.90 | 6.22 | 10 |  |  |  | Toxic |  |  |  | 
COc1ccc2nc3cc(Cl)ccc3c(NCCCCNCCCNc3c4ccc(Cl)cc4nc4ccc(OC)cc34)c2c1 | Active | 6.87 | 5.30 | 6.84 | 10 µM | 9.15 | 1 µM (≈ 0.629 µg/mL) | 96% | 209 | 3% | 7.21 | 6.10 | 10 | Active |  |  | Toxic | 100% | 100% | 7.21 | Activity (J774): Toxic
COc1ccc2nc3cc(Cl)ccc3c(NCCCCCCCCNc3c4ccc(Cl)cc4nc4ccc(OC)cc34)c2c1 |  | 6.91 | 6.30 | 5.78 | 10 µM | 8.07 | 1 µM (≈ 0.628 µg/mL) | 99% | 191 | 100% | 6.94 |  | 10 |  | inactive |  | Toxic | 100% | 20% | 7.72 | 
COc1ccc2nc3cc(Cl)ccc3c(NCCCCCCCCCCNc3c4ccc(Cl)cc4nc4ccc(OC)cc34)c2c1 |  | 6.94 | 6.30 | 5.50 | 10 µM | 7.60 | 1 µM (≈ 0.656 µg/mL) | 96% | 125 | 100% | 7.02 |  | 10 |  | inactive |  | Toxic | 100% | 0% | 7.24 | 
Cc1ncc([N+](=O)[O-])n1CCO [METRONIDAZOLE] |  |  | 5.70 |  |  |  |  |  |  |  |  |  |  |  |  |  |  |  |  |  | Activity (Trichomonas vaginalis [16]): 100%
